# Screens from PubChem BioAssay.
# This is a sample that favours compounds with a hit; in the whole collection about 1.4% have one here.
# KLK5 inh: inhibitors of human kallikrein 5 | Q9Y337 | recombinant hK5, fluorogenic AMC substrate cleavage | inhibition, % at 5 µM | 210,000 tested, 0.59% active;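 active means inhibition of 40% or more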;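 further: 0% = enzyme controls without compound and 100% = no-enzyme blanks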
# Furin inh: blocks human furin protease activity | inhibition, % at 20 µM or 30 µM | 220,000 tested, 0.061% active | P09958 | purified furin, fluorogenic substrate cleavage; in the data active means inhibition above about 25%
# Target sequence (P09958 108-714 limits assumed): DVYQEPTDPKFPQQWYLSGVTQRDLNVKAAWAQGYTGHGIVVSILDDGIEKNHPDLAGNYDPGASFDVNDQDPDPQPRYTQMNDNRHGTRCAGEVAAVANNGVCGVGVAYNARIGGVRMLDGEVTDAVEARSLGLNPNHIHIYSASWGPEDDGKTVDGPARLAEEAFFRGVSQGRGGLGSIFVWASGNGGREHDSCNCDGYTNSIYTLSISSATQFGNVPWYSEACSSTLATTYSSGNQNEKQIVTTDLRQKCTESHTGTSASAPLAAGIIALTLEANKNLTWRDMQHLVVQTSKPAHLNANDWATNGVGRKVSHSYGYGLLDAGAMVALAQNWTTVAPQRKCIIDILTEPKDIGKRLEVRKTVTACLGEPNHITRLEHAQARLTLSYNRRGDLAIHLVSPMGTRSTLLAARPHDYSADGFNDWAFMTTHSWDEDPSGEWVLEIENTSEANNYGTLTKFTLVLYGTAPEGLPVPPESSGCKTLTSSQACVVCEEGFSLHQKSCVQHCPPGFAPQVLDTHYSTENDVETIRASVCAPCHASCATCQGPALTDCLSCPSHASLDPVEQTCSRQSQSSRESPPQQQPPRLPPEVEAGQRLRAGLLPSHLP
# Calpain2 inh: blocks pig calpain II enzyme activity; purified calpain II, fluorogenic peptide substrate, 30 min; inhibition, % at 16 µM; 220,000 tested, 0.37% active; AID 1236;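 active means inhibition above about 50%, limit read from the data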
# FXIIa inh 1536: factor XIIa (human) inhibition. P00748. purified FXIIa, Boc-QGR-AMC fluorogenic substrate, 2 h. inhibition, % at 5 µM. 220,000 tested, 0.3% active; in the data active means inhibition above about 40%;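 further: 0% = enzyme with no compound and 100% = blank without enzyme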
# FXIa inh 1536: inhibitors of human coagulation factor XIa. purified FXIa, Boc-Glu-Ala-Arg-AMC fluorogenic substrate. 220,000 tested, 0.14% active. inhibition, % at 5 µM;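 active means inhibition of at least 40%; inactive means inhibition below 40%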;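 further: fluorescence of freed AMC excited at 355 nm; 0% = enzyme without compound and 100% = no enzyme blank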
# thrombin 1536: blocks human thrombin protease activity. alpha-thrombin, Boc-VPR-AMC fluorogenic substrate cleavage. inhibition, % at 5 µM. 220,000 tested, 0.26% active. AID 1046;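 active means inhibition at or above 40%; inactive means inhibition below 40%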;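 further: 0% = enzyme with no compound and 100% = wells without enzyme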
#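 Test system: human alpha-thrombin protein / Dosing: one concentration per compound, 5 µM, with 0.2% DMSO / Medium: pH 7.5 Tris-saline with Tween 20 / Benchmarks: no-compound enzyme wells and no-enzyme blanks / Read-out basis: percent inhibition of thrombin substrate cleavage / Timing: reaction at room temperature / Measured by: fluorescence, ex 355 nm, em 460 nm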
# * = called active by the depositor; nt = not tested or not shown.
SMILES,KLK5 inh,Furin inh,Calpain2 inh,FXIIa inh 1536,FXIa inh 1536,thrombin 1536
Cc1cc(C)c(C#N)c(SCc2c(F)cccc2[N+](=O)[O-])n1,-16,-14,24,2,-1,-4
CCCCOc1ccc(CSCCNC(=S)Nc2ccccc2)cc1,-5,-23,3,7,-1,-7
CCC/S(C)=N/S(=O)(=O)c1ccc(C)cc1 (stereo unspecified),48*,2,19,11,38,10
Cn1nccc1-c1cc(Cl)cc(Cl)c1O,-7,-2,20,0,-8,73*
CCOC(=O)Cc1csc(NC(=O)c2sc3nc4ccc(CC)cc4cc3c2N)n1,91*,-28,-241,21,43*,24
O=C(Nc1cccc2ccccc12)/C(Cl)=C/c1ccccc1,-7,-10,58*,13,8,3
CCOC(=O)C(CC)Sc1nnc(COc2ccc(C)cc2)n1-c1ccccc1 (stereo unspecified),-12,28*,-1,17,7,-2
Brc1ccc(-c2csc(N3CCOCC3)n2)cc1,-12,-34,15,7,0,6
O=C(Nc1ccc2c(c1)OCO2)c1c(F)c(F)c(F)c(F)c1F,9,-12,52*,10,5,0
CCc1cccc2c(N=O)c(O)[nH]c12,-4,-29,7,2,7,-3
Nc1nonc1-c1noc(CCCCCN2C(=O)c3ccccc3C2=O)n1,10,-6,51*,3,-5,-4
O=C(Nc1cnn(Cc2ccc(F)cc2)c1)c1cnccn1,-15,-19,-4,2,-19,-5
N#C/C(=C(/O)CN1CCN(c2ccccc2F)CC1)c1nc(-c2ccc(Cl)cc2)cs1,-78,-19,6,15,4,6
O=C(Nc1ccccc1N1CCOCC1)c1ccc2nc[nH]c2c1,14,-18,-8,12,5,56*
O=C(Nc1ccc(N2CCOCC2)cc1)C1CCN(S(=O)(=O)c2ccccc2F)CC1,8,-15,-3,6,7,70*
COC1CCCN(Cc2cn(C)nc2-c2ccc(Oc3ccccc3)cc2)C1 (stereo unspecified),nt,-23,32,11,5,2
Cc1cc(C)c2c(CN3CCOCC3)cc(=O)oc2c1,-2,-7,-10,6,-1,-1
S=C1Nc2ccccc2Sc2ccc(Cl)cc21,67*,-5,30,5,12,31
CCOC(=O)c1sc(NC(=O)CSc2nc3c(c(-c4ccc(OC)cc4)c2C#N)CCCC3)c(C#N)c1C,2,-13,-75,19,4,8
Cc1cc(NC(=O)CSc2nnc(C)c(=O)[nH]2)no1,-5,-23,15,5,0,-9
COc1ccccc1NC(=O)CCN1CCN(C)CC1,6,-5,26,10,6,-9
CCc1ccc(N2C(=O)c3sc4nnc(-c5ccccc5)c(=O)n4c3C2=O)cc1,1,-21,-65,13,2,-1
CC1CCCCN1Cc1cnc(Cl)s1 (stereo unspecified),-22,-26,59*,-6,-17,13
COc1ccccc1C(=O)n1nc(-c2ccccc2)nc1NCc1ccco1,-5,7,-28,13,5,85*
O=C(COC(=O)c1cc(Br)ccc1O)Nc1cc(S(=O)(=O)N2CCCC2)ccc1Cl,-19,-23,-85,1,-8,45*
SMILES,KLK5 inh,Furin inh,Calpain2 inh,FXIIa inh 1536,FXIa inh 1536,thrombin 1536
COc1ccc(C(=O)NCCN2CCOCC2)c(OC)c1OC,nt,-21,-7,9,-1,-6
CCc1cc2cc(C)cc(C)c2nc1SCC(=O)N1CCN(C(=O)c2ccco2)CC1,-7,-3,37,16,5,4
Clc1ccccc1CN1CCN(CCCc2ccccc2)CC1,-2,-16,34,98*,3,-7
CS(=O)(=O)N(CC(=O)NCc1ccncc1)c1cc(Cl)cc(Cl)c1,-8,-17,-9,13,8,3
O=C(NNC(=O)c1cc(OCC(F)(F)F)ccc1OCC(F)(F)F)c1cccc(C(F)(F)F)c1,-12,-16,92*,-2,-15,31
COc1ccc(S(=O)(=O)CCc2nnc(NC(=O)c3cccs3)s2)cc1,1,-15,3,22,0,77*
CC(C)Oc1ccc(C2C(C(=O)c3ccco3)=C(O)C(=O)N2Cc2cccnc2)cc1 (stereo unspecified),-8,-14,-82,-10,-3,-4
C=CCNC(=O)/C(C#N)=C\c1cc(Cl)c(O)c(OCC)c1,52*,-10,24,8,8,48*
COc1cccc(C2=CC(c3ccccc3)n3nnnc3N2)c1 (stereo unspecified),-9,-33,63*,15,2,0
CCC(=O)OCCn1c(=O)c2cc3c(=O)n(CCOC(=O)CC)c(=O)c3cc2c1=O,-2,-14,33,54*,20,4
Cn1cc(C(=O)NCc2cccnc2)c(=O)c2cc(S(=O)(=O)N3CCCCCC3)ccc21,2,-12,23,11,0,12
Cc1cc(C)c(C(=O)COC(=O)CCNS(=O)(=O)c2c(Cl)cccc2Cl)cc1C,-14,1,51*,7,6,-7
O=C1c2ccccc2C(=O)N1CCc1nc2ccccc2c(=O)n1Cc1ccco1,57*,-9,3,29,2,11
COCCNc1nc(SCC(=O)N2CCN(c3ccccc3)CC2)nc2ccccc12,-9,-22,-64,19,7,4
C=CCn1c(CCCNC(=O)c2ccccc2OC)nc2ccccc21,1,-30,81*,12,0,-2
O=C(Oc1cccc2cccnc12)c1ccco1,-18,-7,-5,13,3,1
O=C(c1cc2cc(Br)ccc2o1)N1CCOCC1,nt,-15,-31,11,0,-1
O=C(NC(=S)Nc1cc(Cl)ccc1O)c1cccc(Br)c1,-27,-9,14,1,-7,-2
Cc1ccc(N2CCN(C(=O)Nc3cccc([N+](=O)[O-])c3)CC2C)cc1 (stereo unspecified),-6,-21,4,4,-2,3
Cc1cc(C)c2ccc(=O)n(CC(=O)N/N=C/c3ccccc3Cl)c2n1,-1,-11,-95,9,1,0
Cn1c(CCN2CCCCC2)nc2cc(NS(=O)(=O)c3ccc(Cl)cc3)ccc21,-2,nt,3,9,-2,11
CC1CCCN(Cc2cnc(Cl)s2)C1 (stereo unspecified),-17,-30,40,12,9,9
O=C(Nc1ccc(F)cc1)/C(Cl)=C/c1ccccc1,-12,-16,-4,-2,-3,3
COc1ccc2[nH]c(=O)c(CN(CCO)S(=O)(=O)c3ccc(C)cc3)cc2c1,-3,-34,-118,1,-6,-10
O=C(CSc1nnnn1-c1ccc2c(c1)OCCO2)c1cccc2c1OCCO2,24,-9,4,10,3,12
